Source: ChEMBL document CHEMBL5247578, “Effective synthesis of benzimidazoles-imidazo[1,2-a]pyrazine conjugates: A comparative study of mono-and bis-benzimidazoles for antitumor activity” (Eur J Med Chem, 2019)

Legend:
Albumin = Albumin (Bos taurus, UniProt P02769); assay: Binding affinity to bovine serum albumin assessed as binding constant by Stern-Volmer equation based fluorescence spectroscopic method; settings: cattle
MCF7 [1] = assay: Antiproliferative activity against human MCF7 cells assessed as cell growth inhibition by measuring lethal concentration incubated for 48 hrs by sulforhodamine B assay; format: functional; settings: read-out: LC50 (the source's name)
HCC 2998 [2] = assay: Growth inhibition against human HCC 2998 cells incubated for 48 hrs by sulforhodamine B assay; format: functional
SNB-75 = assay: Growth inhibition against human SNB-75 cells assessed as total growth inhibitory concentration incubated for 48 hrs by sulforhodamine B assay; format: functional
NCI-H322M [3] = assay: Antiproliferative activity against human NCI-H322M cells assessed as cell growth at 0.0001 M incubated for 48 hrs by SRB assay relative to control; format: functional; settings: read-out: Activity
MDA-MB-435 = assay: Antiproliferative activity against human MDA-MB-435 cells assessed as cell growth at 0.0001 M incubated for 48 hrs by SRB assay relative to control; format: functional; settings: read-out: Activity
CAKI-1 = assay: Antiproliferative activity against human CAKI-1 cells assessed as cell growth at 0.00000001 M incubated for 48 hrs by SRB assay relative to control; format: functional; settings: dose 10 nM, read-out: Activity
How it was run: (§1)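 NCI-60 five-dose screen over 10^-4–10^-8 M (10-fold dilutions). Cells grown in RPMI 1640 with 5% FBS and 2 mM L-glutamine, seeded at 5,000–40,000 cells/well and preincubated 24 h. Drug from DMSO stock, 48 h at 37 °C, 5% CO2. Adherent cells TCA-fixed and stained with 0.4% SRB; A515 read. Percent growth = (Ti−Tz)/(C−Tz)×100, or (Ti−Tz)/Tz×100 when Ti<Tz.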

DU-145 = assay: Antiproliferative activity against human DU-145 cells assessed as cell growth at 0.0001 M incubated for 48 hrs by SRB assay relative to control; format: functional; settings: read-out: Activity
How it was run: (§2)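 NCI-60 five-dose screen (10^-4 to 10^-8 M). Cells grown in RPMI 1640 with 5% FBS and 2 mM L-glutamine, plated at 5,000-40,000 cells/well and preincubated 24 h. Drug given from DMSO stock, then 48 h at 37 °C, 5% CO2. For adherent lines, cells fixed with cold TCA, SRB-stained and read at 515 nm. Percent growth taken against time-zero and untreated control.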

MCF7 [4] = assay: Antiproliferative activity against human MCF7 cells assessed as cell growth at 0.0001 M incubated for 48 hrs by SRB assay relative to control; format: functional; settings: read-out: Activity
SK-OV-3 = assay: Antiproliferative activity against human SK-OV-3 cells assessed as cell growth at 0.0001 M incubated for 48 hrs by SRB assay relative to control; format: functional; settings: read-out: Activity
HOP-62 [5] = assay: Antiproliferative activity against human HOP-62 cells assessed as cell growth at 0.000001 M incubated for 48 hrs by SRB assay relative to control; format: functional; settings: read-out: Activity; how it was run: as §2
SN12C = assay: Antiproliferative activity against human SN12C cells assessed as cell growth at 0.00000001 M incubated for 48 hrs by SRB assay relative to control; format: functional; settings: dose 10 nM, read-out: Activity
MDA-MB-231 = assay: Antiproliferative activity against human MDA-MB-231 cells assessed as cell growth at 0.00000001 M incubated for 48 hrs by SRB assay relative to control; format: functional; settings: dose 10 nM, read-out: Activity
786-0 [6] = assay: Antiproliferative activity against human 786-0 cells assessed as cell growth at 0.000001 M incubated for 48 hrs by SRB assay relative to control; format: functional; settings: read-out: Activity; how it was run: as §1
NCI-H522 = assay: Antiproliferative activity against human NCI-H522 cells assessed as cell growth at 0.000001 M incubated for 48 hrs by SRB assay relative to control; format: functional; settings: read-out: Activity
MCF7 [7] = assay: Antiproliferative activity against human MCF7 cells assessed as cell growth at 0.00001 M incubated for 48 hrs by SRB assay relative to control; format: functional; settings: read-out: Activity
HCT-15 = assay: Antiproliferative activity against human HCT-15 cells assessed as cell growth at 0.0001 M incubated for 48 hrs by SRB assay relative to control; format: functional; settings: read-out: Activity; how it was run: as §2
HCC 2998 [8] = assay: Antiproliferative activity against human HCC 2998 cells assessed as cell growth at 0.00001 M incubated for 48 hrs by SRB assay relative to control; format: functional; settings: read-out: Activity; how it was run: as §2
M14 = assay: Antiproliferative activity against human M14 cells assessed as cell growth at 0.0000001 M incubated for 48 hrs by SRB assay relative to control; format: functional; settings: dose 100 nM, read-out: Activity
HT-29 = assay: Antiproliferative activity against human HT-29 cells assessed as cell growth at 0.00001 M incubated for 48 hrs by SRB assay relative to control; format: functional; settings: read-out: Activity; how it was run: as §2
BT-549 = assay: Growth inhibition against human BT-549 cells incubated for 48 hrs by sulforhodamine B assay; format: functional
SK-MEL-2 = assay: Antiproliferative activity against human SK-MEL-2 cells assessed as cell growth at 0.000001 M incubated for 48 hrs by SRB assay relative to control; format: functional; settings: read-out: Activity
PC-3 = assay: Antiproliferative activity against human PC-3 cells assessed as cell growth at 0.00001 M incubated for 48 hrs by SRB assay relative to control; format: functional; settings: read-out: Activity
OVCAR-4 = assay: Antiproliferative activity against human OVCAR-4 cells assessed as cell growth at 0.0000001 M incubated for 48 hrs by SRB assay relative to control; format: functional; settings: dose 100 nM, read-out: Activity
NCI-H322M [9] = assay: Antiproliferative activity against human NCI-H322M cells assessed as cell growth at 0.00000001 M incubated for 48 hrs by SRB assay relative to control; format: functional; settings: dose 10 nM, read-out: Activity
HOP-92 = assay: Antiproliferative activity against human HOP-92 cells assessed as cell growth at 0.00000001 M incubated for 48 hrs by SRB assay relative to control; format: functional; settings: dose 10 nM, read-out: Activity; how it was run: as §2
SW-620 = assay: Antiproliferative activity against human SW620 cells assessed as cell growth at 0.00000001 M incubated for 48 hrs by SRB assay relative to control; format: functional; settings: dose 10 nM, read-out: Activity
786-0 [10] = assay: Growth inhibition against human 786-0 cells incubated for 48 hrs by sulforhodamine B assay; format: functional
HOP-62 [11] = assay: Antiproliferative activity against human HOP-62 cells assessed as cell growth at 0.00000001 M incubated for 48 hrs by SRB assay relative to control; format: functional; settings: dose 10 nM, read-out: Activity; how it was run: as §2
Hs-578T = assay: Antiproliferative activity against human Hs-578T cells assessed as cell growth at 0.0000001 M incubated for 48 hrs by SRB assay relative to control; format: functional; settings: dose 100 nM, read-out: Activity
How it was run: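 NCI-60 five-dose mode, 10^-4 to 10^-8 M in 10-fold steps. RPMI 1640, 5% FBS, 2 mM L-glutamine; 24 h preincubation, then 48 h drug exposure at 37 °C. Stocks in DMSO at 400× the top concentration, diluted in medium with gentamicin. TCA fixation, SRB staining, absorbance at 515 nm. Percent growth from time-zero (Tz), control (C) and test (Ti) readings.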

HEK293 = assay: Cytotoxicity against human HEK293 cells assessed as reduction in cell viability at 0.00001 M incubated for 48 hrs by MTT colorimetric assay relative to control; format: toxicity, cell-based; settings: hek293, 48 h, 10 µM
U-251 = assay: Antiproliferative activity against human U-251 cells assessed as cell growth at 0.000001 M incubated for 48 hrs by SRB assay relative to control; format: functional; settings: read-out: Activity

Sequence of Albumin (P02769 whole entry): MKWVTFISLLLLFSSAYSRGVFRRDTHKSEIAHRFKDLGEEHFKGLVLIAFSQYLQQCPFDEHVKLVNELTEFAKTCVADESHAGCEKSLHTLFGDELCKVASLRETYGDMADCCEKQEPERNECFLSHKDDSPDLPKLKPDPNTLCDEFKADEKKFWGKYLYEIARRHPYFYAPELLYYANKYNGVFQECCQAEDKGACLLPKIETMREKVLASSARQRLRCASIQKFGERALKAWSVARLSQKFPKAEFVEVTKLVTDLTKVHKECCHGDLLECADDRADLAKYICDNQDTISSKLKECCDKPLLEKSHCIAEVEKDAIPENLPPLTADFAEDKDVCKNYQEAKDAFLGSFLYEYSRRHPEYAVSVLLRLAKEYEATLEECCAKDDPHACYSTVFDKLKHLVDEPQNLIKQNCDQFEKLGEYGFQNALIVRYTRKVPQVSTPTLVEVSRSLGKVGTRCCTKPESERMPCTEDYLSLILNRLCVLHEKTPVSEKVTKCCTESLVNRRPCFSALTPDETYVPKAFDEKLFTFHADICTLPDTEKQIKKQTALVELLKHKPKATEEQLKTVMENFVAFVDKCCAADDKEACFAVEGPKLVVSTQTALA

Structure (SMILES)	Kb (Albumin)	CC50 (MCF7 [1]) [µM]	GI50 (HCC 2998 [2]) [µM]	TGI (SNB-75) [µM]	growth at 100 µM (NCI-H322M [3]) [%]	growth at 100 µM (MDA-MB-435) [%]	growth at 0.01 µM (CAKI-1) [%]	growth at 100 µM (DU-145) [%]	growth at 100 µM (MCF7 [4]) [%]	growth at 100 µM (SK-OV-3) [%]	growth at 1 µM (HOP-62 [5]) [%]	growth at 0.01 µM (SN12C) [%]	growth at 0.01 µM (MDA-MB-231) [%]	growth at 1 µM (786-0 [6]) [%]	growth at 1 µM (NCI-H522) [%]	growth at 10 µM (MCF7 [7]) [%]	growth at 100 µM (HCT-15) [%]	growth at 10 µM (HCC 2998 [8]) [%]	growth at 0.1 µM (M14) [%]	growth at 10 µM (HT-29) [%]	further results
COc1ccc(-c2cn3ccnc3c(-c3ccc4ncn(C5CCCCC5)c4c3)n2)cc1	4.68 10^5/M	> 100	2.92	> 100	67	11	88	17	24	-2	52	97	99	34	28	16	13	9	95	-5	GI50 (BT-549): 0.41 µM; growth at 1 µM (SK-MEL-2): 49%; growth at 10 µM (PC-3): 5%; growth at 0.1 µM (OVCAR-4): 96%; growth at 0.01 µM (NCI-H322M [9]): 92%; growth at 0.01 µM (HOP-92): 96%; growth at 0.01 µM (SW-620): 98%; GI50 (786-0 [10]): 0.527 µM; growth at 0.01 µM (HOP-62 [11]): 92%; growth at 0.1 µM (Hs-578T): 102%; Activity (HEK293): 16.51%; growth at 1 µM (U-251): 69%
c1ccc(Cn2cnc3ccc(-c4nc(-c5ccc6c(c5)ncn6C5CCCCC5)cn5ccnc45)cc32)cc1	1.08 10^5/M	> 100	1.9	2.89	14	2	87	-8	8	6	82	102	102	46	88	2	3	-92	91	-48	GI50 (BT-549): 1.2 µM; growth at 1 µM (SK-MEL-2): 90%; growth at 10 µM (PC-3): -10%; growth at 0.1 µM (OVCAR-4): 98%; growth at 0.01 µM (NCI-H322M [9]): 97%; growth at 0.01 µM (HOP-92): 88%; growth at 0.01 µM (SW-620): 100%; GI50 (786-0 [10]): 0.799 µM; growth at 0.01 µM (HOP-62 [11]): 79%; growth at 0.1 µM (Hs-578T): 104%; Activity (HEK293): 14.53%; growth at 1 µM (U-251): 83%
